The record followed here is ChEMBL document CHEMBL3102749, “Antiprotozoal activity of dicationic 3,5-diphenylisoxazoles, their prodrugs and aza-analogues” (Bioorg Med Chem, 2014).

Structures are written as SMILES. Calls of active or inactive are those of the source. The calls are words filed in the database; no cut-off is given here.

In test [1] the test system is Trypanosoma brucei rhodesiense. The test can be described thus: Trypanocidal activity against bloodstream form of Trypanosoma brucei rhodesiense STIB900 infected in NMRI mouse assessed as mean survival days at 100 mg/kg, po qd administered for 4 days. It is filed as functional. The gist of the method:
(§1)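 Mice infected with T. b. rhodesiense STIB900 (acute model) dosed once daily for 4 consecutive days, ip (diamidines) or oral (prodrugs). Cure means survival to 60 days post infection without parasitemia relapse. Mean survival days post infection are averaged over all mice, with cured mice counted as >60 days.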

Test [2] relates to Trypanosoma brucei rhodesiense. The test can be described thus: Trypanocidal activity against bloodstream form of Trypanosoma brucei rhodesiense STIB900 infected in NMRI mouse assessed as decrease in parasitemia at 20 mg/kg, ip qd administered for 4 days measured once per week until 60 days by microscopic analysis. It is filed as functional, organism-based. Also noted: dose 20 mg/kg. The gist of the method: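 Mice infected with T. b. rhodesiense STIB900 received one dose daily for 4 consecutive days, 4 mice per group. Diamidines were given intraperitoneally and prodrugs orally. The primary endpoint was cures per group: a mouse counted as cured if it survived 60 days post-infection without parasitemia relapse.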

In test [3] the test system is Trypanosoma brucei rhodesiense. The experiment in a line: Trypanocidal activity against bloodstream form of Trypanosoma brucei rhodesiense STIB900 infected in NMRI mouse assessed as mean parasitemia relapse day at 5 mg/kg, ip qd administered for 4 days. The class given is functional. Particulars: route intraperitoneal. In a few lines:
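Mice infected with STIB900 received 4 consecutive daily intraperitoneal doses, 4 mice per group. The secondary endpoint was mean relapse day post-infection, which separates weaker compounds; mice surviving 60 days without parasitemia relapse were scored as cured.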

In test [4] the test system is Trypanosoma brucei rhodesiense. The test can be described thus: Trypanocidal activity against bloodstream form of Trypanosoma brucei rhodesiense STIB900 infected in NMRI mouse assessed as mean survival days at 20 mg/kg, ip qd administered for 4 days. The note with it: route intraperitoneal. The class given is functional. The gist of the method:
as §1

Test [5] has as its system Trypanosoma brucei rhodesiense. The experiment in a line: Trypanocidal activity against bloodstream form of Trypanosoma brucei rhodesiense STIB900 infected in NMRI mouse assessed as mean survival days at 5 mg/kg, ip qd administered for 4 days. It is filed as functional. In a few lines: as §1

As to `Cl.Cl.N/C(=N\O)c1ccc(-c2cc(-c3cccc(/C(N)=N/O)c3)on2)cc1`, the MSD in test [1] is greater than 43.5 days.
`Cl.Cl.Cl.N=C(N)c1cccc(-c2cc(-c3ccc(C(=N)N)cc3Cl)on2)c1`: the result in test [2] was Active. In addition, in test [3], the Time is 16 days. The MSD in test [4] was greater than 60 days. For the same molecule, the MSD result in test [5] was “inactive”.
Turning to `Cl.Cl.N/C(=N\O)c1ccc(-c2cc(-c3ccc(/C(N)=N/O)cc3)on2)cc1`, in test [1], the MSD was greater than 40.5 days.
